The subject of assay [1] is NCI-H460. To be noted: read-out: GI50 SRB assay NCI-H460; ref [13]; cited from earlier work.
Assay [2] has as its system DU-145 (prostate). The following applies: read-out: GI50 SRB assay DU-145; ref [13]; cited from earlier work.
The subject of assay [3] is SK-OV-3. To be noted: read-out: GI50 SRB assay SK-OV-3; ref [13]; cited from earlier work.
Assay [4] deals with MCF7-luc-GFP-mCherry breast tumor. Kind of assay: Dynamic bioluminescence imaging. In kind it is in vivo, SCID mice. The following applies: for Reduction in bioluminescence as compared to baseline or saline control: 4 h after injection, p<0.05.
Assay [5] has the same test system. Kind of assay: Histological. In kind it is in vivo, SCID mice. To be noted: 120 mg/kg; 48 h post treatment. A digest of the protocol: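 The same MCF7-luc-GFP-mCherry tumour-bearing SCID mice were dosed ip at 120 mg/kg, or with saline. After the 48 h BLI session they were sacrificed and the tumours excised. Tumour cross-sections were stained with H&E, and necrotic (pink) regions were scored against viable (purple) regions relative to the saline control.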

In assay [6] the test system is tubulin. To be noted: read-out: Inhibition of tubulin polymerization IC50; ref [73]; cited from earlier work.
For assay [7], the system named is tubulin. In words: Inhibition of tubulin polymerization. In kind it is biochemical. To be noted: read-out: Inhibition of tubulin polymerization IC50; ± SD.
Assay [8] concerns NCI-H460. Kind of assay: SRB cytotoxicity assay, NCI-H460. It counts as cell-based, human. To be noted: read-out: GI50 SRB assay NCI-H460; average of n ≥ 3 independent determinations.
The subject of assay [9] is DU-145 (prostate). In words: SRB cytotoxicity assay, DU-145. In kind it is cell-based, human. To be noted: read-out: GI50 SRB assay DU-145; average of n ≥ 3 independent determinations.
Assay [10] concerns SK-OV-3. Kind of assay: SRB cytotoxicity assay, SK-OV-3. In kind it is cell-based, human. The following applies: read-out: GI50 SRB assay SK-OV-3; average of n ≥ 3 independent determinations.

The values below come from PMC5308454 (MedChemComm, 2016).

Read-outs that look alike come from different tables or passages of the source. Some results are limits rather than exact numbers.

Turning to `COc1ccc(/C=C\c2cc(OC)c(OC)c(OC)c2)cc1O` [CA4, combretastatin A-4], the GI50 was 5 nM in [1], 6.02 nM in [2] and 5.06 nM in assay [3].
On to `COc1ccc(/C=C\c2cc(OC)c(OC)c(OC)c2)cc1OP(=O)(O)O` [CA4P, Combretastatin A-4P], for which the “Reduction in bioluminescence as compared to baseline or saline control” value in assay [4] (120 mg/kg ip single dose) is “approximately 80%”. In addition, the “Tumor necrosis (H&E) as compared with saline control” value in assay [5] is on record as “much more extensive necrosis”. In addition, the IC50 in assay [6] is greater than 20000 nM.
As to `COc1cc(/C2=C/CCCCc3c2ccc(OC)c3OP(=O)([O-])[O-])cc(OC)c1OC.[Na+].[Na+]` [Compound 24], the “Bioluminescence intensity at 24 and 48 h versus baseline” value in assay [4] (120 mg/kg ip single dose, 24 and 48 h, p<0.005) is “remained significantly below baseline values”. Also, the “Reduction in bioluminescence as compared to baseline or saline control” value in assay [4] (120 mg/kg ip single dose) is “approximately 80%”. For the same compound, in assay [4] (120 mg/kg, 4 h post administration, effect continued at 24 and 48 h), the “Vascular shutdown evidenced by bioluminescence imaging” value was “significant vascular shutdown”. Moreover, the “Tumor necrosis (H&E) as compared with saline control” value in assay [5] is “much more extensive necrosis”.
`COc1ccc2c(c1O)CCCC=C2c1cc(OC)c(OC)c(OC)c1` [KGP18]: the IC50 in assay [7] came out at 1400 nM. Besides, the GI50 in assay [8] worked out at 0.0418 nM; in assay [9], 0.0249 nM; in [10], 0.0543 nM.
